S100A4 MyoIIA: inhibitors of S100A4-myosin IIA peptide binding, primary screen, biochemical, fluorescence polarization, TAMRA-MyoIIA peptide; hit rate 0.14% among 360,000; AID 652163, 2013; Protein S100-A4 (Homo sapiens), P26447; inhibition, % at 10.7 µM;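 active means mean inhibition of at least 70% across replicates, with every replicate also reaching that level; inconclusive means mean inhibition reaches 70% but some replicates fall short; inactive means mean inhibition below 70%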
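Assay system: human S100A4 monomer with TAMRA-labelled myosin IIA peptide / Buffer or medium: Calcium-containing HEPES buffer, pH 7.2 / Reagent: TAMRA-labelled myosin IIA heavy-chain peptide probe, 5 nM / Compound: one dose per compound / Timing: polarization read 5 min after assay mix addition, stable 5–60 min / Benchmarks: neutral control DMSO, positive control TFP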
SIRT5 block: SIRT5 desuccinylase inhibitors, primary screen, biochemical, fluorescence imaging, single point, set 5; AID 652115, 2013; inhibition, % at 15 µM; hit rate 1.1% among 330,000; Purified SirT5, succinyl-peptide AMC, trypsin-coupled fluorescence; in the data active means inhibition above about 15%; inconclusive means no clear call, values can overlap the other calls
CAL PDZ FP-1: untagged CAL PDZ binding inhibitors, primary screen, biochemical, fluorescence polarization, HTS; Golgi-associated PDZ and coiled-coil motif-containing protein (Homo sapiens), Q9HD26; purified CAL PDZ, TMR-peptide fluorescence polarization, 1 h; inhibition, % at 24.9 µM; hit rate 0.92% among 300,000;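 active means mean inhibition of at least 30% with at least half of replicates also reaching 30%; inconclusive means no clear call, values can overlap the other calls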
CAL PDZ FP-2: CAL PDZ peptide-binding inhibitors, primary screen, biochemical, fluorescence polarization, Cer-tagged CAL PDZ, HTS; purified CAL PDZ, TMR-peptide fluorescence polarization, 1 h; AID 504414, 2011; Golgi-associated PDZ and coiled-coil motif-containing protein (Homo sapiens), Q9HD26; hit rate 0.02% among 330,000; inhibition, % at 20 µM;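 active means highest replicate inhibition of at least 40%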
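Material: tagged CAL PDZ domain; buffer or medium: 25 mM sodium phosphate pH 7.4, 150 mM NaCl, TCEP, IgG, Thesit; compound dosing: single point, 20 µM; schedule: 1 h incubation at room temperature before polarization reading; measured by: FP readout, S and P plane fluorescence; read-out basis: percent inhibition from loss of millipolarization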
DENV2 CPE rescue: inhibitors of DENV2 cytopathic effect, primary screen, cell-based, plate reader, single concentration. DENV2-infected cells, cytopathic effect rescue. CPE inhibition, % at 9.99 µM. hit rate 1.7% among 350,000. AID 651640, 2012; in the data active means CPE inhibition above about 20%, passing the limit was not always enough; inconclusive means no clear call, values can overlap the other calls; tested in BHK-21 cells
ERAP1 inh: human ERAP1 aminopeptidase inhibitors, primary screen, biochemical, single point, plate reader. recombinant ERAP1, Leu-AMC fluorescence, 60 min. inhibition, % at 10.7 µM. hit rate 0.15% among 340,000. AID 652197, 2013;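 active means mean replicate inhibition of at least 30%, or all replicates individually reaching that 30% level; inactive means mean below 30% and not every replicate reaching it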
A number is an active result; n = inactive; u = inconclusive; x = not tested or not shown. Most compounds without a hit are left out; they make up all but 2.9% or so of the library.

SMILES | S100A4 MyoIIA | SIRT5 block | CAL PDZ FP-1 | CAL PDZ FP-2 | DENV2 CPE rescue | ERAP1 inh
Cc1ccc(C)c(NC(=S)NCCN(C2CCCCC2)C2CCCC2)c1 | n | n | 65 | n | n | x
CCOC(=O)c1cnc2nc(C(F)(F)F)[nH]n2c1=O | x | x | 103 | n | x | x
COCC#Cc1ccc([C@H]2[C@@H](CO)N3CCCCN(S(=O)(=O)c4ccccc4F)C[C@H]23)cc1 | n | n | x | x | n | n
CCC(C)Nc1nc(N)c([N+](=O)[O-])c(NCCO)n1 (centres undefined) | n | n | n | n | 94 | n
C[C@@H]1CN([C@@H](C)CO)C(=O)c2cc(NC(=O)C3CC3)ccc2O[C@@H]1CN(C)C(=O)NC1CCCCC1 | n | n | n | n | n | n
C[C@@H]1CCCCO[C@@H](CN(C)C(=O)Nc2cccc3ccccc23)[C@H](C)CN([C@H](C)CO)C(=O)c2cc(N(C)C)ccc2O1 | n | n | x | x | n | n
O=S(=O)(c1ccc(-c2ccccc2)cc1)N1[C@@H]2CNC[C@H]1C2c1ccc(-c2cccnc2)cc1 (some centres undefined) | n | n | x | x | n | n
COc1cc(CN(C)C)cc(C=O)c1O | x | x | n | n | x | x
CCCn1cc(S(=O)(=O)c2ccc(C)cc2)c(=O)c2cc(OC)c(OC)cc21 | n | 20 | n | n | n | n
CC(=O)N(C)C[C@@H]1Oc2ncc(C#CC3(O)CCCC3)cc2C(=O)N([C@H](C)CO)C[C@H]1C | n | n | x | x | n | n
CN(C(=O)COc1ccc(Cl)cc1Br)C1CCCCC1 | n | n | 71 | n | n | n
Cc1noc(C)c1S(=O)(=O)Nc1ccc2c(c1)C(=O)N([C@@H](C)CO)C[C@H](C)[C@H](CN(C)Cc1ccc3c(c1)OCO3)OCCCC[C@H](C)O2 | n | n | x | x | 46 | n
C[C@H]1CCCCO[C@H](CN(C)C(=O)CCCN(C)C)[C@@H](C)CN([C@@H](C)CO)C(=O)c2cc(NS(=O)(=O)c3cccs3)ccc2O1 | n | n | x | x | 23 | n
COc1ccc2c3c([nH]c2c1)[C@H](CO)N(C(=O)C1CCOCC1)CC31CCN(S(C)(=O)=O)CC1 | n | x | x | x | 35 | n
C[C@H](CO)N1C[C@H](C)[C@H](CN(C)C(=O)C2CC2)Oc2cc(C#Cc3ccccc3)ccc2S1(=O)=O | n | n | x | x | n | n
N#C[C@H]1[C@@H](c2ccccc2-c2ccccc2)[C@@H](CO)N1c1ncc(-c2ccccc2)s1 | n | 24 | x | x | n | n
COc1cccc(CN(C)C(=O)CN2C(=O)NC3(CCCc4ccccc43)C2=O)c1 (centres undefined) | n | n | n | n | 73.4 | n
C=CC[C@H]1Cc2c(cccc2[N+](=O)[O-])[C@H](CC=C)N1 | n | n | 39.5 | n | n | n
C[C@@H]1CN([C@H](C)CO)C(=O)c2cc(NC(=O)Nc3ccc(F)cc3)ccc2O[C@@H]1CN(C)S(=O)(=O)c1cn(C)cn1 | n | n | x | x | n | n
Cc1ccc(S(=O)(=O)N[C@@H]2CC[C@H](CCNC(=O)Nc3ccc(Cl)cc3)O[C@@H]2CO)cc1 | n | n | x | x | n | n
O=C(NNS(=O)(=O)c1ccc(Br)cc1)c1ccccc1-n1cccc1 | n | n | n | n | u | n
C[C@@H]1CN([C@H](C)CO)C(=O)c2cc(C#CC3CCCCC3)cnc2O[C@@H]1CN(C)S(=O)(=O)c1cccc(F)c1 | n | n | x | x | n | n
CC(=O)NC(Cc1ccccc1)C(C)=O (centres undefined) | n | n | 100 | n | n | n
C[C@@H]1CN([C@H](C)CO)C(=O)c2cccc(NC(=O)NC3CCCCC3)c2O[C@H]1CN(C)C(=O)Nc1ccc(C(F)(F)F)cc1 | n | n | x | x | n | n
C[C@H](CO)N1C[C@H](C)[C@@H](CN(C)S(=O)(=O)c2ccccc2)Oc2ccc(NC(=O)CCCCCC(=O)Nc3ccccc3N)cc2C1=O | n | 18.5 | x | x | n | n
SMILES | S100A4 MyoIIA | SIRT5 block | CAL PDZ FP-1 | CAL PDZ FP-2 | DENV2 CPE rescue | ERAP1 inh
C[C@H](O)C#Cc1cnc2c(c1)C(=O)N([C@@H](C)CO)C[C@@H](C)[C@@H](CN(C)C(=O)Cc1ccncc1)O2 | n | n | x | x | x | n
C[C@@H]1CN([C@H](C)CO)C(=O)Cc2cc(NS(=O)(=O)c3ccc(Cl)cc3)ccc2O[C@H]1CN(C)Cc1ccc(Cl)c(Cl)c1 | n | n | x | x | n | n
COc1ccc(NC(=O)Nc2ccc3c(c2)CC(=O)N([C@@H](C)CO)C[C@@H](C)[C@@H](CN(C)Cc2ccncc2)O3)cc1 | n | n | x | x | n | n
O=C(C[C@H]1CC[C@H](NC(=O)Cc2ccccn2)[C@@H](CO)O1)NCCc1ccncc1 | n | n | x | x | n | x
CC(C)CC#Cc1ccc2c(c1)O[C@@H](CN(C)C(=O)CC1CC1)[C@@H](C)CN([C@H](C)CO)S2(=O)=O | n | 24.9 | x | x | n | n
C[C@@H]1CCCCO[C@@H](CN(C)C(=O)Cc2ccccc2)[C@H](C)CN([C@H](C)CO)C(=O)c2cc(NC(=O)NC3CCCCC3)ccc2O1 | x | x | x | x | n | x
O=C(C[C@H]1C[C@@H]2c3cc(NS(=O)(=O)c4ccc(F)cc4)ccc3O[C@@H]2[C@@H](CO)O1)NCc1ccncc1 | n | n | x | x | n | n
OC[C@H]1[C@@H]2c3ccccc3NC[C@@H]2N1CC1CCOCC1 | n | n | x | x | 22.1 | n
CCCCSc1cc(C)nc(N)n1 | n | n | 39 | n | n | n
COCC(=O)N(C)C[C@H]1Oc2ncc(-c3ccccc3OC)cc2C(=O)N([C@@H](C)CO)C[C@@H]1C | n | n | x | x | 21 | n
CCC(=O)c1cn(CC(=O)Nc2cccc(C)c2C)c2ccccc12 | n | n | n | n | n | n
COc1ccc(-n2nc3c(c2NC(=O)c2ccco2)CS(=O)(=O)C3)cc1 | n | n | 76 | n | n | n
O=c1c2[nH]c3ccccc3c2ncn1C1CCCCC1 | x | x | n | n | x | x
CN1/C(=C\C=O)C(C)(C)c2ccccc21 | n | x | n | n | x | n
COc1ccc(S(=O)(=O)Nc2ccc3c(c2)C(=O)N([C@@H](C)CO)C[C@@H](C)[C@H](CN(C)Cc2ccc(C(F)(F)F)cc2)OCCCC[C@H](C)O3)cc1 | n | n | x | x | n | n
CC(=O)N1[C@@H](CO)[C@@H](c2ccccc2)C12CN(C(=O)Cc1ccccc1)C2 | n | n | x | x | n | n
O=C(C[C@H]1CC[C@H]2[C@@H](COC[C@@H](O)CN2Cc2ccccc2F)O1)N[C@H]1CCN(Cc2ccccc2)C1 | n | n | x | x | n | n
CS(=O)(=O)c1ccc2nc(N)sc2c1 | x | x | n | n | x | x
CCOC(=O)c1[nH]c2ccc(Br)cc2c1NC(=O)CCN1CCOCC1 | n | n | n | n | n | 34
O=C(O)c1ccccc1NS(=O)(=O)c1cccc(NS(=O)(=O)c2cc(Br)ccc2Br)c1 | n | n | n | n | n | 33.1

Bioassay records from PubChem BioAssay.
